Experimental data: ChEMBL document CHEMBL4387722

Key:
[1] = molecular target: T1, Phosphotyrosine protein phosphatase (Mycobacterium tuberculosis, UniProt A0A045ISB3); experiment: Inhibition of Mycobacterium tuberculosis His-tagged PtpB expressed in Escherichia coli Rosetta 2 (DE3) using pNPP as substrate after 30 mins by spectrophotometric method
T1 sequence (A0A045ISB3 whole entry): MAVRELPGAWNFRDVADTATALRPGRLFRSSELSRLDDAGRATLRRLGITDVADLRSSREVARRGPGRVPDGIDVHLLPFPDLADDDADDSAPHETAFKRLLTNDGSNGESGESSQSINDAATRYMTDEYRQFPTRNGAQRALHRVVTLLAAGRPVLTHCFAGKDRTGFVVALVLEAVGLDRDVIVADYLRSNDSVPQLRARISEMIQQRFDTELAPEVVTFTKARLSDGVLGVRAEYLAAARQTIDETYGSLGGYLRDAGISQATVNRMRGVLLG

[2] = molecular target: T2, Tyrosine-protein phosphatase non-receptor type 1 (Homo sapiens, UniProt P18031); experiment: Inhibition of human PTPN1 expressed in Escherichia coli Rosetta 2 (DE3) using pNPP as substrate after 45 mins by spectrophotometric method
T2 sequence (P18031 whole entry): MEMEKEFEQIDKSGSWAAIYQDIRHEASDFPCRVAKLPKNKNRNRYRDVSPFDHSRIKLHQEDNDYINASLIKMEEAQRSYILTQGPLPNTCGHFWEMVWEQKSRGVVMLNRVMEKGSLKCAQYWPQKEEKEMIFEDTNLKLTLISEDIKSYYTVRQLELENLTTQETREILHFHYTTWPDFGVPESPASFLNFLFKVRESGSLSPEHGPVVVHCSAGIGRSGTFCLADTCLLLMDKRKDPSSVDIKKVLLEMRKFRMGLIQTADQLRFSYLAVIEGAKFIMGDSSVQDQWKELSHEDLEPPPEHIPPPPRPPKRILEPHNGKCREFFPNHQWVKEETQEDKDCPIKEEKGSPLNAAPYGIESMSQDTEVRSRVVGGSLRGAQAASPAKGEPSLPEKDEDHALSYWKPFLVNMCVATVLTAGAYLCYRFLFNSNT

[3] = molecular target: T3, Tyrosine-protein phosphatase non-receptor type 2 (Homo sapiens, UniProt P17706); experiment: Inhibition of human PTPN2 expressed in Escherichia coli Rosetta 2 (DE3) using pNPP as substrate after 45 mins by spectrophotometric method
T3 sequence (P17706 whole entry): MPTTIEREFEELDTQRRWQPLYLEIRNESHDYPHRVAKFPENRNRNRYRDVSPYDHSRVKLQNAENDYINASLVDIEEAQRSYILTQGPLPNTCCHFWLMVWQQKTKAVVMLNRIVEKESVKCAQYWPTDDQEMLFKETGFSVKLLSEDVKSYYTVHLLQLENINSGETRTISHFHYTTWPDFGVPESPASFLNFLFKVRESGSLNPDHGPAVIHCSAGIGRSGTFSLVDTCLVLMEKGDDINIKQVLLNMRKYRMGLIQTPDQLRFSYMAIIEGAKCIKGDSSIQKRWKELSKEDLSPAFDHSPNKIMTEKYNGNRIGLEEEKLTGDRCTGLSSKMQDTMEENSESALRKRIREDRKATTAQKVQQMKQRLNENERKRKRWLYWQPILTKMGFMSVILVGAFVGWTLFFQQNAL

[4] = molecular target: T4, Tyrosine-protein phosphatase non-receptor type 5 (Homo sapiens, UniProt P54829); experiment: Inhibition of human PTPN5 expressed in Escherichia coli Rosetta 2 (DE3) using pNPP as substrate after 45 mins by spectrophotometric method
T4 sequence (P54829 whole entry): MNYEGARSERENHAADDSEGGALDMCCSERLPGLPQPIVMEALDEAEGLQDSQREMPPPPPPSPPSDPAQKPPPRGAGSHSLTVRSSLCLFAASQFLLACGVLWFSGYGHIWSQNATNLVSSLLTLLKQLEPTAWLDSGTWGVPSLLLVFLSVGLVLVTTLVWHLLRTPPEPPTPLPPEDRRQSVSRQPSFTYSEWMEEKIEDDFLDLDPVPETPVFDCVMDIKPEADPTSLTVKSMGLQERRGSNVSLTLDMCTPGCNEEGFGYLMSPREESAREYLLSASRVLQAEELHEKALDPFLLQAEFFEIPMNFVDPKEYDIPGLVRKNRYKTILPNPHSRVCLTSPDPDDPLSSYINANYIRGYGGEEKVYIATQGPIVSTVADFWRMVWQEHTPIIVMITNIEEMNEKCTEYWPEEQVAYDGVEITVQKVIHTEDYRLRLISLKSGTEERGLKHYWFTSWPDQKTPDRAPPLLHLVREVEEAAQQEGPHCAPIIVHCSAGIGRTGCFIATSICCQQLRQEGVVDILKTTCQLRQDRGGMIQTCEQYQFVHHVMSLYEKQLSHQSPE

[5] = test system: Mycobacterium tuberculosis; experiment: Antitubercular activity against Mycobacterium tuberculosis H37Rv after 5 days at 200 uM relative to control; type: functional; settings: 120 h
Summary of the method: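 M. tuberculosis grown in liquid culture with compound at a fixed 200 μM for 5 days. Growth inhibition expressed as percent of control.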

[6] = Inhibition of refolded rhodanese (unknown origin) preincubated with Escherichia coli GroEL/GroES for 60 mins by measuring rhodanese enzyme activity followed by compound addition by Fe(SCN)3 dye based spectrometric analysis; parameters: species or system Homo sapiens
[7] = molecular target: T5, Malate dehydrogenase, mitochondrial (Sus scrofa, UniProt P00346); experiment: Inhibition of refolded pig heart mitochondrial MDH preincubated with Escherichia coli GroEL/GroES for 45 mins using sodium mesoxalate as substrate followed by compound addition and measured after 20 to 30 mins by spectrometric analysis
T5 sequence (P00346 whole entry): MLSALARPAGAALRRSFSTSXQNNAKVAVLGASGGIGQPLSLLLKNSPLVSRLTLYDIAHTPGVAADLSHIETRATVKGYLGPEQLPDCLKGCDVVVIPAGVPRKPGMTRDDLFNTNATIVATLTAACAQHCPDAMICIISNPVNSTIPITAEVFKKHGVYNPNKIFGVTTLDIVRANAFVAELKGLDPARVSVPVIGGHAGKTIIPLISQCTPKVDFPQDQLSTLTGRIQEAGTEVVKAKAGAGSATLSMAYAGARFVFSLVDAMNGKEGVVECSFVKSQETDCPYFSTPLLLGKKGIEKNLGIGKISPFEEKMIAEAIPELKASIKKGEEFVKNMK

E. coli GroEL/ES [8] = molecular target: T6, E. coli GroEL/ES (Escherichia coli, UniProt P0A6F5); experiment: Inhibition of Escherichia coli GroEL expressed in Escherichia coli DH5alpha/Escherichia coli GroES expressed in Escherichia coli BL21 (DE3) assessed as reduction in GroEL/GroES-mediated denatured rhodanese refolding by measuring rhodanese enzyme activity after 45 mins by Fe(SCN)3 dye based spectrometric analysis
E. coli GroEL/ES [9] = molecular target: T6, E. coli GroEL/ES; experiment: Inhibition of Escherichia coli GroEL expressed in Escherichia coliDH5alpha/Escherichia coli GroES expressed in Escherichia coli BL21 (DE3) assessed as reduction in GroEL/GroES-mediated denatured pig heart mitochondrial MDH refolding by measuring MDH enzyme activity using sodium mesoxalate as substrate after 20 to 40 mins by spectrometric analysis
HSP60/HSP10 = HSP60/HSP10 (Homo sapiens, UniProt P10809); experiment: Inhibition of human HSP60 expressed in Escherichia coli Rosetta 2(DE3)/human HSP10 expressed in Escherichia coli Rosetta 2(DE3) pLysS cells assessed as reduction in HSP60/HSP10-mediated denatured pig heart mitochondrial MDH refolding by measuring MDH enzyme activity using sodium mesoxalate as substrate after 40 to 60 mins by spectrometric analysis
[10] = Cytotoxicity against human THLE3 cells assessed as reduction in cell viability after 48 hrs by Alamar blue assay; type: cell-based
Summary of the method: (§1)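 Alamar Blue viability read-out. Human liver (THLE-3) and kidney (HEK 293) cells incubated with compound for 48 h. Tested in dose-response to derive CC50.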

[11] = Cytotoxicity against human HEK293 cells assessed as reduction in cell viability after 48 hrs by Alamar blue assay; type: cell-based; summary of the method: as §1

Sequence of HSP60/HSP10 (P10809 whole entry): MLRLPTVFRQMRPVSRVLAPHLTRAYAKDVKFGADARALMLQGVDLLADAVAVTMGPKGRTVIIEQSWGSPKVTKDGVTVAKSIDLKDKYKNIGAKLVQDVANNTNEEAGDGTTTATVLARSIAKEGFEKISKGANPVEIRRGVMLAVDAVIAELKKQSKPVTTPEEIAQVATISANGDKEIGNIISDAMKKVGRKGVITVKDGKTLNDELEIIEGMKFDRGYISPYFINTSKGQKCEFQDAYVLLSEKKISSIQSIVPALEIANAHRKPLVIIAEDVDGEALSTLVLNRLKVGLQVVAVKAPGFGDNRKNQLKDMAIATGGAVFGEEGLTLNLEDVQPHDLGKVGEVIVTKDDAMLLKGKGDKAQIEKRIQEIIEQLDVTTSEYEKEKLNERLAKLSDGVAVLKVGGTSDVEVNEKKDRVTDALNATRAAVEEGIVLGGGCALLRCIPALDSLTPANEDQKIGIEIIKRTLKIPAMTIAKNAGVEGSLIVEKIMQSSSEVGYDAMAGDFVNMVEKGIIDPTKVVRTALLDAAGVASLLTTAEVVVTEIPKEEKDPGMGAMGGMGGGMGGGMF
Sequence of HSP60/HSP10 (P61604 whole entry, further chain): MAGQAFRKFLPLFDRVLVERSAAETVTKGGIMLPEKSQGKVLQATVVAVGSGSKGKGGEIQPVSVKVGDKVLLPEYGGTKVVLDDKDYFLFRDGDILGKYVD
T6 sequence (P0A6F5 whole entry, looked up): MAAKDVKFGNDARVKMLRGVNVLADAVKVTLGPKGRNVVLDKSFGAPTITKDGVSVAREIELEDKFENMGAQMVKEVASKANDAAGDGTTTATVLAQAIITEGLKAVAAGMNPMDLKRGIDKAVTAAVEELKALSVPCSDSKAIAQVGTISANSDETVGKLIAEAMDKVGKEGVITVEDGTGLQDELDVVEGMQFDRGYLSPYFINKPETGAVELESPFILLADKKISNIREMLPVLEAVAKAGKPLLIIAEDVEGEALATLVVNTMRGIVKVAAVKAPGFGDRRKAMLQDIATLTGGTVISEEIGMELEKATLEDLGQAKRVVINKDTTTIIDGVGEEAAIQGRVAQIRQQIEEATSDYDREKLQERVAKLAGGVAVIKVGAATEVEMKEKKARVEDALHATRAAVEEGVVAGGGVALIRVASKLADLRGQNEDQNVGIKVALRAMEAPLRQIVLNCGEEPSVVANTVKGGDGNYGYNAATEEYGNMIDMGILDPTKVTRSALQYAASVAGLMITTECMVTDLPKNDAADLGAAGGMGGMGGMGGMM

Which results are given for `O=S(=O)(Nc1ccc(-c2nc3ccccc3o2)cc1)c1ccc(Cl)cc1`?
IC50 [1]: 46 µM; IC50 [2]: 43 µM; IC50 [3]: 42 µM; IC50 [4]: 36 µM; inhibition at 200 µM [5]: 7%; IC50 [6]: > 100 µM; IC50 [7]: > 63 µM; IC50 (E. coli GroEL/ES [8]): 151 µM; IC50 (E. coli GroEL/ES [9]): > 100 µM; IC50 (HSP60/HSP10): 61 µM; CC50 at 48 h [10]: 81 µM; CC50 at 48 h [11]: > 100 µM

What does the source list for `O=S(=O)(Nc1ccc2oc(-c3ccccc3)nc2c1)c1cccc(O)c1`?
IC50 [1]: 98 µM; IC50 [2]: > 100 µM; IC50 [3]: > 100 µM; IC50 [4]: 72 µM; inhibition at 200 µM [5]: 3%; IC50 [6]: > 100 µM; IC50 [7]: > 63 µM; IC50 (E. coli GroEL/ES [8]): 103 µM; IC50 (E. coli GroEL/ES [9]): 58 µM; IC50 (HSP60/HSP10): 76 µM; CC50 at 48 h [10]: 79 µM; CC50 at 48 h [11]: > 100 µM

For `COc1ccc(Cl)cc1S(=O)(=O)Nc1ccc2oc(-c3ccccc3)nc2c1`, which IC50 [1] is on record?
Its IC50 is 31 µM.

What about the IC50 [2] of the same molecule?
The IC50 was 27 µM.

And the IC50 [3]?
Its IC50 is 25 µM.

What about the IC50 [4] of the same molecule?
The IC50 was 37 µM.

And the inhibition at 200 µM [5]?
Its inhibition at 200 µM is 0%.

What about the IC50 [6] of the same molecule?
The IC50 was greater than 100 µM.

And the IC50 [7]?
Its IC50 is greater than 63 µM.

And the IC50 (E. coli GroEL/ES [8])?
The IC50 was 105 µM.

What about the IC50 (E. coli GroEL/ES [9]) of the same molecule?
Its IC50 is 81 µM.

And the IC50 (HSP60/HSP10)?
Its IC50 is greater than 100 µM.

And the CC50 at 48 h [10]?
The CC50 at 48 h was 31 µM.

And the CC50 at 48 h [11]?
Its CC50 at 48 h is 74 µM.

Which IC50 [1] does the source give for `O=S(=O)(Nc1ccc2oc(-c3ccccc3)nc2c1)c1ccc(Cl)c(Cl)c1` here?
The IC50 was 33 µM.

What about the IC50 [2] of the same molecule?
The IC50 was 35 µM.

What about the IC50 [3] of the same molecule?
Its IC50 is 33 µM.

What about the IC50 [4] of the same molecule?
The IC50 was 25 µM.

What about the inhibition at 200 µM [5] of the same molecule?
The inhibition at 200 µM was 22%.

And the IC50 [6]?
Its IC50 is greater than 100 µM.

And the IC50 [7]?
The IC50 was greater than 63 µM.

And the IC50 (E. coli GroEL/ES [8])?
Its IC50 is 152 µM.

What about the IC50 (E. coli GroEL/ES [9]) of the same molecule?
The IC50 was 79 µM.

And the IC50 (HSP60/HSP10)?
Its IC50 is greater than 100 µM.

What about the CC50 at 48 h [10] of the same molecule?
Its CC50 at 48 h is 55 µM.

And the CC50 at 48 h [11]?
Its CC50 at 48 h is 71 µM.

Which results are given for `O=S(=O)(Nc1ccc2oc(-c3ccccc3)nc2c1)c1ccc(F)cc1`?
IC50 [1]: 85 µM; IC50 [2]: 78 µM; IC50 [3]: 61 µM; IC50 [4]: 41 µM; inhibition at 200 µM [5]: 47%; IC50 [6]: > 100 µM; IC50 [7]: > 63 µM; IC50 (E. coli GroEL/ES [8]): 195 µM; IC50 (E. coli GroEL/ES [9]): > 100 µM; IC50 (HSP60/HSP10): > 100 µM; CC50 at 48 h [10]: 38 µM; CC50 at 48 h [11]: 68 µM

Which IC50 [1] does the source give for `O=S(=O)(Nc1ccc(-c2nc3ccccc3o2)cc1)c1ccccc1F` here?
Its IC50 is 85 µM.

What about the IC50 [2] of the same molecule?
The IC50 was 55 µM.

What about the IC50 [3] of the same molecule?
Its IC50 is 80 µM.

What about the IC50 [4] of the same molecule?
The IC50 was 70 µM.

What about the inhibition at 200 µM [5] of the same molecule?
The inhibition at 200 µM was 8%.

What about the IC50 [6] of the same molecule?
Its IC50 is greater than 100 µM.

What about the IC50 [7] of the same molecule?
Its IC50 is greater than 63 µM.

What about the IC50 (E. coli GroEL/ES [8]) of the same molecule?
The IC50 was 180 µM.

What about the IC50 (E. coli GroEL/ES [9]) of the same molecule?
Its IC50 is greater than 100 µM.

And the IC50 (HSP60/HSP10)?
Its IC50 is greater than 100 µM.

What about the CC50 at 48 h [10] of the same molecule?
Its CC50 at 48 h is greater than 100 µM.

And the CC50 at 48 h [11]?
The CC50 at 48 h was greater than 100 µM.

Which IC50 [1] does the source give for `O=S(=O)(Nc1ccc(-c2nc3ccccc3o2)cc1)c1cccc(Cl)c1` here?
The IC50 was 43 µM.

And the IC50 [2]?
Its IC50 is 37 µM.

What about the IC50 [3] of the same molecule?
The IC50 was 67 µM.

And the IC50 [4]?
The IC50 was 545 µM.

What about the inhibition at 200 µM [5] of the same molecule?
Its inhibition at 200 µM is 33%.

And the IC50 [6]?
The IC50 was greater than 100 µM.

And the IC50 [7]?
The IC50 was greater than 63 µM.

And the IC50 (E. coli GroEL/ES [8])?
The IC50 was 168 µM.

And the IC50 (E. coli GroEL/ES [9])?
Its IC50 is 79 µM.

What about the IC50 (HSP60/HSP10) of the same molecule?
Its IC50 is 54 µM.

What about the CC50 at 48 h [10] of the same molecule?
Its CC50 at 48 h is 83 µM.

And the CC50 at 48 h [11]?
The CC50 at 48 h was greater than 100 µM.
